By MIC is commonly meant the smallest concentration in the dilution series that meets the test's criterion for growth inhibition. Low values mean greater potency, high ones weaker potency.

Values after ≈ are worked out from the molar mass of the structure shown.

The subject of this test is Plasmodium falciparum. The test is described as follows: In vitro minimum inhibitory concentration against Plasmodium falciparum NF54 over 40 hours. The class given is functional. An outline of the steps:
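Micro assay in 96-well format: compounds at 0.25–50 µg/mL, duplicate wells, incubated with parasitized cells at 37 °C in candle jar, 36–40 h. Giemsa-stained smears scored microscopically for ring-to-schizont maturation. MIC is the concentration fully blocking schizont maturation. Pyrimethamine reference.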
As for `Clc1ccc(-c2cc(-c3c[nH]c4ccccc34)nc(N3CCCC3)n2)cc1`, 10 µg/mL (≈ 26.7 µM) was the least that counted as inhibitory (MIC).

On to `COc1ccc(-c2cc(-c3c[nH]c4ccccc34)nc(N3CCN(C)CC3)n2)cc1OC`, for which 1 µg/mL (≈ 2.33 µM) was the least that counted as inhibitory (MIC).

Compound `CN1CCN(c2nc(-c3ccc(Cl)cc3)cc(-c3c[nH]c4ccccc34)n2)CC1` showed an MIC of 1 µg/mL (≈ 2.48 µM).

Compound `Clc1ccc(-c2cc(-c3c[nH]c4ccccc34)nc(N3CCCCC3)n2)cc1` yielded an MIC of 10 µg/mL (≈ 25.7 µM).

The compound `Clc1ccc(-c2cc(-c3c[nH]c4ccccc34)nc(N3CCOCC3)n2)cc1` displayed an MIC of 50 µg/mL (≈ 128 µM).

As to `Cc1ccc(-c2cc(-c3c[nH]c4ccccc34)nc(N3CCCCC3)n2)cc1`, it took 10 µg/mL (≈ 27.1 µM) to inhibit growth (MIC).

Compound `COc1ccc(-c2cc(-c3c[nH]c4ccccc34)nc(N3CCCCC3)n2)cc1` displayed an MIC of 10 µg/mL (≈ 26 µM).

Compound `CN1CCN(c2nc(-c3ccccc3)cc(-c3c[nH]c4ccccc34)n2)CC1` gave an MIC of 1 µg/mL (≈ 2.71 µM).

In turn, `COc1ccc(-c2cc(-c3c[nH]c4ccccc34)nc(N3CCN(C)CC3)n2)cc1` registered an MIC of 1 µg/mL (≈ 2.5 µM).

`COc1ccc(OC)c(-c2cc(-c3c[nH]c4ccccc34)nc(N3CCOCC3)n2)c1` had an MIC of 50 µg/mL (≈ 120 µM).

In the case of `Cc1ccc(-c2cc(-c3c[nH]c4ccccc34)nc(N3CCN(C)CC3)n2)cc1`, the MIC was 1 µg/mL (≈ 2.61 µM).

The compound `COc1ccc(-c2cc(-c3c[nH]c4ccccc34)nc(N3CCOCC3)n2)cc1` showed an MIC of 50 µg/mL (≈ 129 µM).

Consider `Cc1ccc(-c2cc(-c3c[nH]c4ccccc34)nc(N3CCOCC3)n2)cc1`, for which 50 µg/mL (≈ 135 µM) was the least that counted as inhibitory (MIC).

As to `c1ccc(-c2cc(-c3c[nH]c4ccccc34)nc(N3CCOCC3)n2)cc1`, 50 µg/mL (≈ 140 µM) was the least that counted as inhibitory (MIC).

On to `COc1ccc(-c2cc(-c3c[nH]c4ccccc34)nc(N3CCCC3)n2)cc1`, for which the lowest concentration to inhibit growth (MIC) was 10 µg/mL (≈ 27 µM).

Compound `c1ccc(-c2cc(-c3c[nH]c4ccccc34)nc(N3CCCCC3)n2)cc1` returned an MIC of 10 µg/mL (≈ 28.2 µM).

Compound `COc1ccc(OC)c(-c2cc(-c3c[nH]c4ccccc34)nc(N3CCCCC3)n2)c1` yielded an MIC of 10 µg/mL (≈ 24.1 µM).

Turning to `COc1ccc(-c2cc(-c3c[nH]c4ccccc34)nc(N3CCCC3)n2)cc1OC`, the MIC worked out at 10 µg/mL (≈ 25 µM).

`Cc1ccc(-c2cc(-c3c[nH]c4ccccc34)nc(N3CCCC3)n2)cc1` registered an MIC of 10 µg/mL (≈ 28.2 µM).

As to `COc1ccc(-c2cc(-c3c[nH]c4ccccc34)nc(N3CCOCC3)n2)cc1OC`, it took 50 µg/mL (≈ 120 µM) to inhibit growth (MIC).

Compound `COc1ccc(OC)c(-c2cc(-c3c[nH]c4ccccc34)nc(N3CCCC3)n2)c1` returned an MIC of 10 µg/mL (≈ 25 µM).

Regarding `c1ccc(-c2cc(-c3c[nH]c4ccccc34)nc(N3CCCC3)n2)cc1`, 10 µg/mL (≈ 29.4 µM) was the least that counted as inhibitory (MIC).

`COc1ccc(-c2cc(-c3c[nH]c4ccccc34)nc(N3CCCCC3)n2)cc1OC` came in with an MIC of 10 µg/mL (≈ 24.1 µM).

Turning to `COc1ccc(OC)c(-c2cc(-c3c[nH]c4ccccc34)nc(N3CCN(C)CC3)n2)c1`, it took 1 µg/mL (≈ 2.33 µM) to inhibit growth (MIC).

Compound `CCc1nc(N)nc(N)c1-c1ccc(Cl)cc1` [PYRIMETHAMINE] yielded an MIC of 10 µg/mL (≈ 40.2 µM).

The values above are taken from ChEMBL document CHEMBL1139634, “Synthesis of substituted indole derivatives as a new class of antimalarial agents” (2005).
